Read-outs that look alike come from different tables or passages of the source.
Tests used:
[1] = target: protein phosphatase 2A (PP2A) (Homo sapiens, UniProt P67775); assay: Protein phosphatase 2A inhibition assay; assay type: biochemical
Method in brief: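 Colorimetric PP2A inhibition after a published method. Samples incubated 1 h at room temperature and read at 405 nm. A standard curve of the parent toxin was prepared identically to the samples. Isolated metabolite concentrations were set by LC-MS against a single-point calibration (10 μL of 6.2 μM parent toxin, 50 ng). IC50 taken from activity versus log concentration curves.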

[2] = system: CYP1A1, 1A2, 2C8, 2C9, 2C19, 2D6, 2E1; assay: Incubation of OA with the seven other recombinant P450s; assay type: in vitro ADME, human; conditions: same incubation conditions, limit of detection 0.1 ng OA
CYP3A4 = CYP3A4 (Homo sapiens, UniProt P08684); assay: Incubation of OA with recombinant CYP3A4 and CYP3A4 enzyme kinetics; assay type: in vitro ADME
CYP3A4, sequence (P08684 whole entry): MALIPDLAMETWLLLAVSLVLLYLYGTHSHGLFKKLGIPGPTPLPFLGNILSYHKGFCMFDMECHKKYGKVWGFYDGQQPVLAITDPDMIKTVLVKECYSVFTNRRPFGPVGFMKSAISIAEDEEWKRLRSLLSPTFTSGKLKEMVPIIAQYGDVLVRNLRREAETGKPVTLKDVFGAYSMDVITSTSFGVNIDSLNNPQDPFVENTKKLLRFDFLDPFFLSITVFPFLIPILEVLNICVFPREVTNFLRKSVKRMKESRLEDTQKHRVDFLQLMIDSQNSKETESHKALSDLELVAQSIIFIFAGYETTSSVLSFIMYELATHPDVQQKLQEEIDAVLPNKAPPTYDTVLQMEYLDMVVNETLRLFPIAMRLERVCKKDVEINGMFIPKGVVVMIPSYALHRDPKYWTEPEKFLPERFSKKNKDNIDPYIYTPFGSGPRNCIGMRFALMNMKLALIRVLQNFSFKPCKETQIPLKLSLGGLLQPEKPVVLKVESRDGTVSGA

various liver cell lines = conditions: depending on cell line; ref Souid-Mensi, et al., 2008; cited from earlier work
[3] = Incubation of OA with pooled human liver microsomes; assay type: in vitro ADME; conditions: 5 mg mL^-1 protein, 5 μM OA, 37 °C, 30 min
CYP3A5 = CYP3A5 (Homo sapiens, UniProt P20815); assay: Incubation of OA with recombinant CYP3A5; assay type: in vitro ADME; conditions: CYP 3A5 reaction, after 6 hrs of incubation
CYP3A5, sequence (P20815 whole entry): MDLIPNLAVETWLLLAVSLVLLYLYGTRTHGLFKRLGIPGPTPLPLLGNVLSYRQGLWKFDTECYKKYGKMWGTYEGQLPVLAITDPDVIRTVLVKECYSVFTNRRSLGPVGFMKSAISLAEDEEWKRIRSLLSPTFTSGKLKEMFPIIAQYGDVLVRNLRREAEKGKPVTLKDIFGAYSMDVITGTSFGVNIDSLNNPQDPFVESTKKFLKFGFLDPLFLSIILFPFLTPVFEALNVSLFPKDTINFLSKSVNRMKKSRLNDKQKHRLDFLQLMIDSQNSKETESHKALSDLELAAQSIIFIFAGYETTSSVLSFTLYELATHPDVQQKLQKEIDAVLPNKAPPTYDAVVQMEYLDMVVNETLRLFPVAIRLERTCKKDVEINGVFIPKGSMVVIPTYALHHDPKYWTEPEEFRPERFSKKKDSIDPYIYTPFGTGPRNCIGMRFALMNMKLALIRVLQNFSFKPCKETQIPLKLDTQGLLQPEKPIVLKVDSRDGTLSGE

protein phosphatase 2A (PP2A), sequence (P67775 whole entry): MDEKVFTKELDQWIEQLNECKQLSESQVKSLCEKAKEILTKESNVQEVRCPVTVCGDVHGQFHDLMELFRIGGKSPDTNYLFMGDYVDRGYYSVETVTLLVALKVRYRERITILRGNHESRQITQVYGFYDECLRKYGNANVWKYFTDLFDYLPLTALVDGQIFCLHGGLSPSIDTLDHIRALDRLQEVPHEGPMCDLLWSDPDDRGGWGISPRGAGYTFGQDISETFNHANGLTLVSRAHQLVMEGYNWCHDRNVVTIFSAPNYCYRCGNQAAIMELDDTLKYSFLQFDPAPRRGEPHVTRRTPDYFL

11S-hydroxy okadaic acid [metabolite 2]
IC50 ([1]; read-out: IC50, inhibition of PP2A, 1 h at room temperature, read at 405 nm): 1340 pM

C=C1[C@@H](O)[C@@H]2O[C@]3(CC[C@H](/C=C/[C@@H](C)[C@@H]4CC(C)=C[C@@]5(O[C@H](C[C@@](C)(O)C(=O)O)CC[C@H]5O)O4)O3)CC[C@H]2O[C@@H]1[C@@H](O)C[C@H](C)[C@H]1O[C@@]2(CCCCO2)CC[C@H]1C [OA, Okadaic acid]
IC50 [1]: 610 pM | metabolism of OA by the seven other P450s [2]: none of the seven other P450s metabolized OA | overall yield of all four metabolites (CYP3A4; CYP3A4 reaction, after 6 hrs of incubation): 31.3% | Vmax for the oxidation of OA by CYP3A4 (CYP3A4; double-reciprocal plots, OA 10 μM to 100 μM, 300 pmol 3A4): 7.23 nmol of metabolites nmol^-1 min^-1 | Km (CYP3A4; human, recombinant CYP3A4): 73.4 µM | LD50 for OA with various liver cell lines (various liver cell lines): 10 to 100 nM | metabolite formation in pooled human liver microsomes [3]: four metabolites, identical to those formed in CYP3A4 incubations, were produced | overall yield of all four metabolites (CYP3A5): 6.1%

From PMC2813889 (Toxicon : official journal of the International Society on …, 2009)
